Laboratory results taken from ChEMBL document CHEMBL3098054, “The synthesis of novel taxoids for oral administration” (Bioorg Med Chem, 2014).

Experiments:
MDR1 [1] = assay: Apparent permeability from apical to basolateral side in MDCK cells expressing MDR1 at 5 uM after 90 mins; assay type: ADME, cell-based, Canis lupus familiaris; conditions: dog
Summary of the method: (§1)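 MDCK-MDR1 monolayers grown on polycarbonate filter Transwells, confluent 5 days after seeding, TEER >1000 Ω·cm² before use. MDCK-WT cells plated at 5.0 × 10⁴ cells/well and used after 6 days at TEER >200 Ω·cm². Transport run at 37 °C in HBSS pH 7.4 for 90 min, in both directions. Lucifer yellow permeability and TEER change served as monolayer integrity checks. Efflux ratio = Papp(B–A)/Papp(A–B).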

[2] = Efflux ratio of apparent permeability from basolateral to apical side over apical to basolateral side in wild-type MDCK cells at 5 uM after 90 mins; assay type: ADME, cell-based, Canis lupus familiaris; conditions: dog; summary of the method: as §1
MDR1 [3] = assay: Apparent permeability from basolateral to apical side in MDCK cells expressing MDR1 at 5 uM after 90 mins; assay type: ADME, cell-based, Canis lupus familiaris; conditions: dog; summary of the method: as §1
MDR1 [4] = assay: Efflux ratio of apparent permeability from basolateral to apical side over apical to basolateral side in MDCK cells expressing MDR1 at 5 uM after 90 mins; assay type: ADME, cell-based, Canis lupus familiaris; conditions: dog; summary of the method: as §1
[5] = Apparent permeability from basolateral to apical side in wild-type MDCK cells at 5 uM after 90 mins; assay type: ADME, cell-based, Canis lupus familiaris; conditions: dog; summary of the method: as §1
[6] = Apparent permeability from apical to basolateral side in wild-type MDCK cells at 5 uM after 90 mins; assay type: ADME, cell-based, Canis lupus familiaris; conditions: dog; summary of the method: as §1
[7] = (§2) Efflux ratio of apparent permeability from basolateral to apical side over apical to basolateral side in human Caco2 cells at 10 uM after 90 mins by LC-MS/MS analysis; assay type: ADME, cell-based, Caco-2; conditions: Caco-2
Summary of the method: (§3)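 Caco-2 cells cultured 21 days on 24-well inserts, TEER >250 Ω·cm². Monolayers pre-incubated in HBSS pH 7.4 at 37 °C. Compound added to the donor side at 10 µM, 37 °C, 5% CO₂, 90 min, in the A-to-B and B-to-A directions. Donor and receiver levels measured by LC-MS/MS. Papp calculated from receiver amount, membrane area 0.7 cm², time and initial donor concentration. Efflux ratio = B–A/A–B.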

MCF7 [8] = assay: Cytotoxicity against human MCF7 cells after 72 hrs by MTT assay; assay type: functional, cell-based; conditions: MCF7, 72 h
Summary of the method: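 MCF-7 cells exposed to compound for 72 h and read by MTT. At least six replicate wells per assay, run on three separate occasions. IC₅₀ given as mean with standard deviation.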

[9] = (§4) Apparent permeability from basolateral to apical side in human Caco2 cells at 10 uM after 90 mins by LC-MS/MS analysis; assay type: ADME, cell-based, Caco-2; conditions: Caco-2
[10] = (§5) Apparent permeability from apical to basolateral side in human Caco2 cells at 10 uM after 90 mins by LC-MS/MS analysis; assay type: ADME, cell-based, Caco-2; conditions: Caco-2
[11] = biological target: ATP-dependent translocase ABCB1 (Homo sapiens, UniProt P08183); assay: Inhibition of MDR1 (unknown origin) expressed in MDCK cells at 10 uM after 90 mins; assay type: ADME, cell-based; conditions: 1.5 h
Summary of the method: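 P-gp inhibition measured as digoxin bidirectional transport across MDCK-MDR1 monolayers at 37 °C in HBSS pH 7.4, with test compound present at 10 µM. Read-out is the change in digoxin efflux ratio, Papp(B–A)/Papp(A–B).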

Caco-2 [12] = assay: as §2; assay type: ADME, cell-based; conditions: caco-2, 1.5 h, 10 µM; summary of the method: as §3
MCF7 [13] = assay: Cytotoxicity against human MCF7 cells at 1 uM after 72 hrs by MTT assay; assay type: functional; conditions: MCF7, 72 h, read-out: GI
Summary of the method: (§6)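 Cells plated at 2000–5000/well, attached overnight at 37 °C. DMSO stocks (100 mM) serially diluted in medium to a final 1 µM, tested in duplicate wells. Exposure 72 h at 37 °C, 5% CO₂. MTT (5 mg/mL, 10 µL) added for 4 h. Lysis in 10% SDS / 5% isopropanol / 0.012 N HCl, then OD read at 580–680 nm.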

A-375 = assay: Cytotoxicity against human A375 cells at 1 uM after 72 hrs by MTT assay; assay type: functional; conditions: A-375, 72 h, read-out: GI
Summary of the method: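 Cells plated at 2000–5000/well, attached overnight at 37 °C. DMSO stocks (100 mM) serially diluted in medium to a final 1 µM, tested in duplicate wells. MTT (5 mg/mL, 10 µL) added for 4 h. Lysis in 10% SDS / 5% isopropanol / 0.012 N HCl, then OD read at 580–680 nm.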

HL-60 = assay: Cytotoxicity against human HL60 cells at 1 uM after 72 hrs by MTT assay; assay type: functional; conditions: HL-60, 72 h, read-out: GI; summary of the method: as §6
NCI-H460 = assay: Cytotoxicity against human NCI-H460 cells at 1 uM after 72 hrs by MTT assay; assay type: functional; conditions: NCI-H460, 72 h, read-out: GI; summary of the method: as §6
HeLa = assay: Cytotoxicity against human HeLa cells at 1 uM after 72 hrs by MTT assay; assay type: functional; conditions: read-out: GI; summary of the method: as §6
Caco-2 [14] = assay: as §4; assay type: ADME, cell-based; conditions: caco-2, 1.5 h, 10 µM
Caco-2 [15] = assay: as §5; assay type: ADME, cell-based; conditions: caco-2, 1.5 h, 10 µM
HT-29 = assay: Cytotoxicity against human HT-29 cells at 1 uM after 72 hrs by MTT assay; assay type: functional; conditions: HT-29, 72 h, read-out: GI; summary of the method: as §6
DU-145 = assay: Cytotoxicity against human DU145 cells at 1 uM after 72 hrs by MTT assay; assay type: functional; conditions: DU-145, 72 h, read-out: GI; summary of the method: as §6
A2780 = assay: Cytotoxicity against human A2780 cells at 1 uM after 72 hrs by MTT assay; assay type: functional; conditions: A2780, 72 h, read-out: GI; summary of the method: as §6

Sequence of ATP-dependent translocase ABCB1 (P08183 whole entry): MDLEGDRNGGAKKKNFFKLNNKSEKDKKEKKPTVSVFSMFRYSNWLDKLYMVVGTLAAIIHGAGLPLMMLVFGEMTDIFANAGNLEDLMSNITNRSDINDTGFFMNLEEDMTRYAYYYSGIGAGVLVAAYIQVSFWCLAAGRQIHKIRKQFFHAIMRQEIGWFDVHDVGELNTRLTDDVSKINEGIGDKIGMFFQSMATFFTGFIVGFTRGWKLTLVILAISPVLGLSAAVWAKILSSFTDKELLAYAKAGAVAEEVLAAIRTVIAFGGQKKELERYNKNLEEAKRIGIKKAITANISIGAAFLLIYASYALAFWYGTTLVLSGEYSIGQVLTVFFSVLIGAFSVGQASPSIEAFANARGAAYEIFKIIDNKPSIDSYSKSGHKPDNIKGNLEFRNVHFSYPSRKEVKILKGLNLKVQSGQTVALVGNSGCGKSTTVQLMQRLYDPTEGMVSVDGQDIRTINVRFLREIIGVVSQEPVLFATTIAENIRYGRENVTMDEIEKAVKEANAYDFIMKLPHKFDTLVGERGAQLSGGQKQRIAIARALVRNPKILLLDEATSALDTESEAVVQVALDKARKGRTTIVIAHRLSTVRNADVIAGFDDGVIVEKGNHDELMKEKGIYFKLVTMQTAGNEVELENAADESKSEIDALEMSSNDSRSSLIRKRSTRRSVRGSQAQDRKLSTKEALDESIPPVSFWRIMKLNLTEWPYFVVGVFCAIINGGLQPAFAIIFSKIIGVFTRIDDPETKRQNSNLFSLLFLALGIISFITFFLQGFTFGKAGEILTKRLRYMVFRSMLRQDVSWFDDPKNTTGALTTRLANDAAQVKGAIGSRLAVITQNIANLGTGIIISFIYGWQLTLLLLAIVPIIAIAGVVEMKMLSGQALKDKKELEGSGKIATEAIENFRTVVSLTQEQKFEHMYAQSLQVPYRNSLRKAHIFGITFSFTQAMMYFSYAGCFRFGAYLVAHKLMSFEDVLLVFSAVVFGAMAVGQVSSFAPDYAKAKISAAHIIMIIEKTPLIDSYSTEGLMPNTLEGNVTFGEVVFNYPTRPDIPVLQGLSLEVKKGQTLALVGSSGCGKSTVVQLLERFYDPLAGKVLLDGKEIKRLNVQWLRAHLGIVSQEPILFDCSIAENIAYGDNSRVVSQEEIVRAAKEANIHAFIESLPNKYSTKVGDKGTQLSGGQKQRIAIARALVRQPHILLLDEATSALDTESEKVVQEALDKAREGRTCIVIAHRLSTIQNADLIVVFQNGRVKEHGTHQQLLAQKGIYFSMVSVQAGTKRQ

C[C@H]1O[C@@H](O[C@H]2[C@@H](O)C[C@H](O[C@H]3[C@@H](O)C[C@H](O[C@H]4CC[C@@]5(C)[C@H](CC[C@@H]6[C@@H]5C[C@@H](O)[C@]5(C)[C@@H](C7=CC(=O)OC7)CC[C@]65O)C4)O[C@@H]3C)O[C@@H]2C)C[C@H](O)[C@@H]1O [DIGOXIN]
Papp A→B at 1.5 h, 5 µM (MDR1 [1]): 0.19 ×10⁻⁶ cm/s
efflux ratio at 1.5 h, 5 µM [2]: 22.7
Papp B→A at 1.5 h, 5 µM (MDR1 [3]): 12.4 ×10⁻⁶ cm/s
efflux ratio at 1.5 h, 5 µM (MDR1 [4]): 65.5
Papp B→A at 1.5 h, 5 µM [5]: 8.06 ×10⁻⁶ cm/s
Papp A→B at 1.5 h, 5 µM [6]: 0.35 ×10⁻⁶ cm/s

CC(=O)O[C@H]1C(=O)[C@@]2(C)[C@H]([C@H](OC(=O)c3ccccc3)[C@]3(O)C[C@H](OC(=O)[C@H](O)[C@@H](NC(=O)c4ccccc4)c4ccccc4)C(C)=C1C3(C)C)[C@]1(OC(C)=O)CO[C@@H]1C[C@@H]2O [PACLITAXEL]
efflux ratio at 1.5 h, 10 µM [7]: 34.4
Papp A→B at 1.5 h, 5 µM (MDR1 [1]): 0.13 ×10⁻⁶ cm/s
IC50 (MCF7 [8]): 7.05 nM
Papp B→A at 1.5 h, 10 µM [9]: 33.4 ×10⁻⁶ cm/s
Papp A→B at 1.5 h, 10 µM [10]: 0.97 ×10⁻⁶ cm/s
efflux ratio at 1.5 h, 5 µM [2]: 344
Papp B→A at 1.5 h, 5 µM (MDR1 [3]): 44.1 ×10⁻⁶ cm/s
inhibition (INH) [11]: Not Active
efflux ratio at 1.5 h, 5 µM (MDR1 [4]): 334
Papp B→A at 1.5 h, 5 µM [5]: 29.8 ×10⁻⁶ cm/s
Papp A→B at 1.5 h, 5 µM [6]: 0.09 ×10⁻⁶ cm/s

CO[C@H]1C(=O)[C@]2(C)[C@@H](OC(=O)N(C)C)C[C@H]3OC[C@@]3(OC(C)=O)[C@H]2[C@H](OC(=O)c2ccccc2)[C@]2(O)C[C@H](OC(=O)[C@H](O)[C@@H](NC(=O)OC(C)(C)C)c3ccccc3)C(C)=C1C2(C)C
Ratio (Caco-2 [12]): 1.73
Papp A→B at 1.5 h, 5 µM (MDR1 [1]): 0.52 ×10⁻⁶ cm/s
IC50 (MCF7 [8]): 9.63 nM
inhibition of growth at 1 µM (MCF7 [13]): 102%
inhibition of growth at 1 µM (A-375): 90.4%
inhibition of growth at 1 µM (HL-60): 97.8%
inhibition of growth at 1 µM (NCI-H460): 86.6%
inhibition of growth at 1 µM (HeLa): 103%
Papp (Caco-2 [14]): 26 ×10⁻⁶ cm/s
Papp (Caco-2 [15]): 10.6 ×10⁻⁶ cm/s
efflux ratio at 1.5 h, 5 µM [2]: 2.28
Papp B→A at 1.5 h, 5 µM (MDR1 [3]): 5.26 ×10⁻⁶ cm/s
inhibition of growth at 1 µM (HT-29): 89.8%
inhibition of growth at 1 µM (DU-145): 87.5%
inhibition (INH) [11]: Active
efflux ratio at 1.5 h, 5 µM (MDR1 [4]): 10.1
Papp B→A at 1.5 h, 5 µM [5]: 3.17 ×10⁻⁶ cm/s
Papp A→B at 1.5 h, 5 µM [6]: 1.39 ×10⁻⁶ cm/s
inhibition of growth at 1 µM (A2780): 95.8%

CO[C@H]1C(=O)[C@]2(C)[C@@H](OC(=O)N(C)C)C[C@H]3OC[C@@]3(OC(C)=O)[C@H]2[C@H](OC(=O)c2ccccc2)[C@]2(O)C[C@H](OC(=O)[C@H](O)[C@H](CC(C)C)NC(=O)OC(C)(C)C)C(C)=C1C2(C)C
Ratio (Caco-2 [12]): 1.59
IC50 (MCF7 [8]): 13.3 nM
inhibition of growth at 1 µM (HeLa): 102%
Papp (Caco-2 [14]): 30.9 ×10⁻⁶ cm/s
Papp (Caco-2 [15]): 10.7 ×10⁻⁶ cm/s

CO[C@H]1C[C@H]2OC[C@@]2(OC(C)=O)[C@H]2[C@H](OC(=O)c3ccccc3)[C@]34OC(=O)O[C@H]3[C@H](OC(=O)[C@H](O)[C@@H](NC(=O)OC(C)(C)C)c3ccccc3)C(C)=C([C@@H](OC(=O)N(C)C)C(=O)[C@]12C)C4(C)C
efflux ratio at 1.5 h, 10 µM [7]: 2.04
Papp A→B at 1.5 h, 5 µM (MDR1 [1]): 0.63 ×10⁻⁶ cm/s
IC50 (MCF7 [8]): 7.93 nM
Papp B→A at 1.5 h, 10 µM [9]: 33.5 ×10⁻⁶ cm/s
Papp A→B at 1.5 h, 10 µM [10]: 16.4 ×10⁻⁶ cm/s
efflux ratio at 1.5 h, 5 µM [2]: 2.13
Papp B→A at 1.5 h, 5 µM (MDR1 [3]): 6.38 ×10⁻⁶ cm/s
inhibition (INH) [11]: Active
efflux ratio at 1.5 h, 5 µM (MDR1 [4]): 10.1
Papp B→A at 1.5 h, 5 µM [5]: 2.99 ×10⁻⁶ cm/s
Papp A→B at 1.5 h, 5 µM [6]: 1.4 ×10⁻⁶ cm/s
